From PubChem BioAssay AID2204 (Vanderbilt High Throughput Screening Facility, 2009) come the findings set out here.

What all share (test): muscarinic M1-M5 subtype PAM potency panel, profiling panel, selectivity assay for M5 allosteric modulator project, cell-based, calcium flux (AID 2204)
Holding throughout (conditions): CHO-K1 mAChR panel, Fluo-4 calcium flux, ACh EC20

For assay [1], the target named is Muscarinic acetylcholine receptor M3 (Homo sapiens) (UniProt P20309). The method, boiled down:
(§1)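 Assay system: transfected CHO-K1 cell lines; Times: 1.5 min compound pre-incubation, 50 s agonist exposure, 25 °C; Reagent: acetylcholine at EC20; Measured by: calcium mobilization signal; Medium: HBSS buffer, pH 7.4, with 2.5 mM probenecid, 20 mM HEPES.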

The target in assay [2] is Muscarinic acetylcholine receptor M5 (Homo sapiens) (UniProt P08912). The method, boiled down:
as §1

For assay [3], the target named is Muscarinic acetylcholine receptor M1 (Rattus norvegicus) (UniProt P08482). The method, boiled down: as §1
Chain of Muscarinic acetylcholine receptor M1 (Rattus norvegicus) (P08482 whole entry, looked up): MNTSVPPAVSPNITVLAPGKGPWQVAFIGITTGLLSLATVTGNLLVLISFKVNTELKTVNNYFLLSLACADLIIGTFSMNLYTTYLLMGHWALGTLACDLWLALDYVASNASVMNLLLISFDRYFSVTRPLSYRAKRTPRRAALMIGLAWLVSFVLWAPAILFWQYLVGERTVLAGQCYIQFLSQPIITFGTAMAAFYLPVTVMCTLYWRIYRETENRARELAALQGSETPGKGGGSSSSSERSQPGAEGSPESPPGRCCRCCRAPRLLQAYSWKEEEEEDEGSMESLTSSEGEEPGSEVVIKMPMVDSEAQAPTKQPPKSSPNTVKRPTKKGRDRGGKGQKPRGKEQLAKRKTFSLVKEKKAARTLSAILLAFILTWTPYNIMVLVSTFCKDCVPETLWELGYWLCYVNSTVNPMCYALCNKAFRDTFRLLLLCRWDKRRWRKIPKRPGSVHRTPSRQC

Chain of Muscarinic acetylcholine receptor M5 (Homo sapiens) (P08912 whole entry, looked up): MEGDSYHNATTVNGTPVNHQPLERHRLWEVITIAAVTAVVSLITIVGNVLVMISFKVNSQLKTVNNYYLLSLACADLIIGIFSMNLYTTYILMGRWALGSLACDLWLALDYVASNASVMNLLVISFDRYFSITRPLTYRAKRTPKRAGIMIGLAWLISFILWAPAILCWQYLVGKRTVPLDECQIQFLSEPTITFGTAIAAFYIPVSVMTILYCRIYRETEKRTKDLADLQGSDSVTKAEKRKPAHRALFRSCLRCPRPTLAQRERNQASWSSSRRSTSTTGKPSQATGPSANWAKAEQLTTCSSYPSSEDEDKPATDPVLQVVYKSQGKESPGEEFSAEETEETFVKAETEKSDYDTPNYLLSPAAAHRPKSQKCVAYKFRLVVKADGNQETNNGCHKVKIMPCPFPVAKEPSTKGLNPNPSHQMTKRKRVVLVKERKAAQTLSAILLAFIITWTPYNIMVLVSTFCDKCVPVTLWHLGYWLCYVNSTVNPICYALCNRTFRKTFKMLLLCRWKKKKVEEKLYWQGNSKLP
Chain of Muscarinic acetylcholine receptor M3 (Homo sapiens) (P20309 whole entry, looked up): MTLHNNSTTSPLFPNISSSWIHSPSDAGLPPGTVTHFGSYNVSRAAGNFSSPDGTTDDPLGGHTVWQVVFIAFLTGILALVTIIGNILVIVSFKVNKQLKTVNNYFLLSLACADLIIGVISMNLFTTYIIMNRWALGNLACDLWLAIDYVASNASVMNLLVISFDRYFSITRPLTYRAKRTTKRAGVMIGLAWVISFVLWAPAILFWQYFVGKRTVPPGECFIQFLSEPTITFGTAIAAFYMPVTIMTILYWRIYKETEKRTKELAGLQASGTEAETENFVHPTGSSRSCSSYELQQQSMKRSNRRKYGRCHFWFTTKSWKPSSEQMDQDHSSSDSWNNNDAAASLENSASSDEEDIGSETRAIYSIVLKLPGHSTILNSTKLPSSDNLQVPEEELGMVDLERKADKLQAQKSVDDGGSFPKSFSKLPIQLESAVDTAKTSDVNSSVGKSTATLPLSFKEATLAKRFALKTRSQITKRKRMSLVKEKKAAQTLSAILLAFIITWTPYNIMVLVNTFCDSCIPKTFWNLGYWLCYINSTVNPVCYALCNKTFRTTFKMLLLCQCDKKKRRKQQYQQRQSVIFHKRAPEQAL

As a reminder, the EC50 is the concentration giving half of the maximal effect. For the molecule `COc1ccc(CN2C(=O)C(=O)c3ccc(OC(F)(F)F)cc32)cc1`, the values for the EC50 in assay [1] and in assay [2] were 10.3 µM and 5.68 µM, respectively.
On to `Cn1cc(-c2ccc(CN3C(=O)C(=O)c4cc(OC(F)(F)F)ccc43)cc2)cn1`, for which the EC50 in assay [2] is 3.26 µM.
Same read-out and setting: under `O=C1C(=O)N(Cc2ccc(-c3ccccc3)cc2)c2ccc(OC(F)(F)F)cc21` stands 2.66 µM; under `O=C1C(=O)N(Cc2ccc(-c3ccc(Cl)nc3)cc2)c2ccc(OC(F)(F)F)cc21`, 4.83 µM; under `COc1ccccc1-c1ccc(CN2C(=O)C(=O)c3cc(OC(F)(F)F)ccc32)cc1`, 3.86 µM.
Same read-out and setting: as for `O=C1C(=O)N(Cc2ccc(Oc3ccccc3)cc2)c2ccc(OC(F)(F)F)cc21`, the figure is 1.92 µM.
As for `COc1ccc(CN2C(=O)C(=O)c3cc(OC(F)(F)F)ccc32)cc1`, the EC50 in assay [1] is 109 µM; in assay [2], 1.16 µM.
Taken in the same sequence, the figures for `O=C1C(=O)N(Cc2ccc(-c3ccccc3)cc2)c2cc(OC(F)(F)F)ccc21` were 3.07 µM and 2.65 µM.
Regarding `O=C1C(=O)N(Cc2ccc(-c3ccsc3)cc2)c2ccc(OC(F)(F)F)cc21`, the EC50 in assay [2] was 2.77 µM.
Consider `O=C1C(=O)N(Cc2ccc(Br)cc2)c2ccccc21`, for which the values for the EC50 in assay [3], in assay [1] and in assay [2] were 6.04 µM, 6.38 µM and 4.08 µM, respectively.
For the molecule `O=C1C(=O)N(Cc2ccc(-c3ccc(F)nc3)cc2)c2ccc(OC(F)(F)F)cc21`, the EC50 in assay [2] amounted to 3.59 µM.
